Values after ≈ are worked out from the molar mass of the structure shown.
How the values were obtained:
Format in all cases: functional
Staphylococcus aureus [1] = assay: Antibacterial activity against methicillin-resistant Staphylococcus aureus G6 measured after overnight incubation by broth double-dilution method
How it was run: (§1)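 MIC by broth double-dilution in liquid Mueller-Hinton medium. Values are reported in µg/mL.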

Staphylococcus aureus [2] = assay: Antibacterial activity against methicillin-resistant Staphylococcus aureus 2 measured after overnight incubation by broth double-dilution method; how it was run: as §1
Staphylococcus aureus [3] = assay: Antibacterial activity against methicillin-resistant Staphylococcus aureus USA200 measured after overnight incubation by broth double-dilution method; how it was run: as §1
Staphylococcus aureus [4] = assay: Antibacterial activity against methicillin-resistant Staphylococcus aureus C7 measured after overnight incubation by broth double-dilution method; how it was run: as §1
[5] = system: Mycolicibacterium smegmatis; assay: Antibacterial activity against Mycobacterium smegmatis MC2-155 measured after overnight incubation by broth double-dilution method; conditions: str. MC2 155; how it was run: as §1
Staphylococcus aureus [6] = assay: Antibacterial activity against methicillin-resistant Staphylococcus aureus BRS3 measured after overnight incubation by broth double-dilution method; how it was run: as §1
Staphylococcus aureus [7] = assay: Antibacterial activity against methicillin-resistant Staphylococcus aureus G14 measured after overnight incubation by broth double-dilution method; how it was run: as §1
Staphylococcus aureus [8] = assay: Antibacterial activity against methicillin-resistant Staphylococcus aureus USA100 measured after overnight incubation by broth double-dilution method; how it was run: as §1
Enterococcus = assay: Antibacterial activity against Vancomycin-resistant Enterococcus measured after overnight incubation by broth double-dilution method; how it was run: as §1
Listeria monocytogenes = assay: Antibacterial activity against Listeria monocytogenes ATCC 19115 measured after overnight incubation by broth double-dilution method
How it was run: (§2)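 MIC by broth double-dilution in Mueller-Hinton medium. Re-testing at the time-kill inoculum used 1×10^6 CFU/mL.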

Staphylococcus aureus [9] = assay: Antibacterial activity against methicillin-sensitive Staphylococcus aureus ATCC 25923 measured after overnight incubation by broth double-dilution method; how it was run: as §1
Staphylococcus aureus [10] = assay: Antibacterial activity against methicillin-resistant Staphylococcus aureus USA600 measured after overnight incubation by broth double-dilution method; how it was run: as §1
Staphylococcus aureus [11] = assay: Antibacterial activity against methicillin-resistant Staphylococcus aureus ATCC 33591 measured after overnight incubation by broth double-dilution method; how it was run: as §1
Staphylococcus aureus [12] = assay: Antibacterial activity against methicillin-resistant Staphylococcus aureus USA300 measured after overnight incubation by broth double-dilution method; how it was run: as §1
Staphylococcus aureus [13] = assay: Antibacterial activity against methicillin-resistant Staphylococcus aureus S17 measured after overnight incubation by broth double-dilution method; how it was run: as §1
Staphylococcus aureus [14] = assay: Antibacterial activity against methicillin-resistant Staphylococcus aureus G12 measured after overnight incubation by broth double-dilution method; how it was run: as §1
Staphylococcus aureus [15] = assay: Antibacterial activity against methicillin-resistant Staphylococcus aureus C16 measured after overnight incubation by broth double-dilution method; how it was run: as §1
[16] = system: Staphylococcus epidermidis; assay: Antibacterial activity against Staphylococcus epidermidis ATCC 35984 measured after overnight incubation by broth double-dilution method; conditions: RP62A; how it was run: as §2
Enterococcus faecalis [17] = assay: Antibacterial activity against Enterococcus faecalis ATCC 49533 measured after overnight incubation by broth double-dilution method; how it was run: as §2
Staphylococcus aureus [18] = assay: Antibacterial activity against methicillin-resistant Staphylococcus aureus C14 measured after overnight incubation by broth double-dilution method; how it was run: as §1
Staphylococcus aureus [19] = assay: Antibacterial activity against methicillin-resistant Staphylococcus aureus S14 measured after overnight incubation by broth double-dilution method; how it was run: as §1
Enterococcus faecium = assay: Antibacterial activity against Enterococcus faecium BM4105-RF measured after overnight incubation by broth double-dilution method; how it was run: as §1
Staphylococcus aureus [20] = assay: Antibacterial activity against methicillin-resistant Staphylococcus aureus NRS4 measured after overnight incubation by broth double-dilution method; how it was run: as §1
Staphylococcus aureus [21] = assay: Antibacterial activity against methicillin-sensitive Staphylococcus aureus ATCC 29213 measured after overnight incubation by broth double-dilution method; how it was run: as §1
Staphylococcus aureus [22] = assay: Antibacterial activity against methicillin-resistant Staphylococcus aureus NRS77 measured after overnight incubation by broth double-dilution method; how it was run: as §1
Staphylococcus aureus [23] = assay: Antibacterial activity against methicillin-resistant Staphylococcus aureus S22 measured after overnight incubation by broth double-dilution method; how it was run: as §1
Staphylococcus aureus [24] = assay: Antibacterial activity against methicillin-sensitive Staphylococcus aureus ATCC 6538 measured after overnight incubation by broth double-dilution method; how it was run: as §1
Enterococcus faecalis [25] = assay: Antibacterial activity against Enterococcus faecalis ATCC 29212 measured after overnight incubation by broth double-dilution method; how it was run: as §2
Staphylococcus aureus [26] = assay: Antibacterial activity against methicillin-resistant Staphylococcus aureus S24 measured after overnight incubation by broth double-dilution method; how it was run: as §1
Staphylococcus aureus [27] = assay: Antibacterial activity against methicillin-resistant Staphylococcus aureus C2 measured after overnight incubation by broth double-dilution method; how it was run: as §1
Staphylococcus aureus [28] = assay: Antibacterial activity against methicillin-resistant Staphylococcus aureus G1 measured after overnight incubation by broth double-dilution method; how it was run: as §1
Staphylococcus aureus [29] = assay: Antibacterial activity against methicillin-resistant Staphylococcus aureus C19 measured after overnight incubation by broth double-dilution method; how it was run: as §1
Staphylococcus aureus [30] = assay: Antibacterial activity against methicillin-resistant Staphylococcus aureus C1 measured after overnight incubation by broth double-dilution method; how it was run: as §1
Staphylococcus aureus [31] = assay: Antibacterial activity against methicillin-resistant Staphylococcus aureus NRS51 measured after overnight incubation by broth double-dilution method; how it was run: as §1
Staphylococcus aureus [32] = assay: Antibacterial activity against methicillin-resistant Staphylococcus aureus 1 measured after overnight incubation by broth double-dilution method; how it was run: as §1

SMILES	MIC (Staphylococcus aureus [1])	MIC (Staphylococcus aureus [2])	MIC (Staphylococcus aureus [3])	MIC (Staphylococcus aureus [4])	MIC [5]	MIC (Staphylococcus aureus [6])	MIC (Staphylococcus aureus [7])	MIC (Staphylococcus aureus [8])	MIC (Enterococcus)	MIC (Listeria monocytogenes)	MIC (Staphylococcus aureus [9])	MIC (Staphylococcus aureus [10])	MIC (Staphylococcus aureus [11])	MIC (Staphylococcus aureus [12])	MIC (Staphylococcus aureus [13])	MIC (Staphylococcus aureus [14])	MIC (Staphylococcus aureus [15])	MIC [16]	MIC (Enterococcus faecalis [17])	MIC (Staphylococcus aureus [18])	also measured
CC(C)(C)n1sc2ccccc2c1=O	15.6 µg/mL (≈ 75.3 µM)	15.6 µg/mL (≈ 75.3 µM)	15.6 µg/mL (≈ 75.3 µM)	15.6 µg/mL (≈ 75.3 µM)	3.9 µg/mL (≈ 18.8 µM)	15.6 µg/mL (≈ 75.3 µM)	15.6 µg/mL (≈ 75.3 µM)	15.6 µg/mL (≈ 75.3 µM)	3.9 µg/mL (≈ 18.8 µM)	3.9 µg/mL (≈ 18.8 µM)	15.6 µg/mL (≈ 75.3 µM)	15.6 µg/mL (≈ 75.3 µM)	3.9 µg/mL (≈ 18.8 µM)	15.6 µg/mL (≈ 75.3 µM)	15.6 µg/mL (≈ 75.3 µM)	15.6 µg/mL (≈ 75.3 µM)	15.6 µg/mL (≈ 75.3 µM)	15.6 µg/mL (≈ 75.3 µM)	125 µg/mL (≈ 603 µM)	15.6 µg/mL (≈ 75.3 µM)	MIC (Staphylococcus aureus [19]): 2 µg/mL (≈ 9.65 µM); MIC (Enterococcus faecium): 7.8 µg/mL (≈ 37.6 µM); MIC (Staphylococcus aureus [20]): 15.6 µg/mL (≈ 75.3 µM); MIC (Staphylococcus aureus [21]): 15.6 µg/mL (≈ 75.3 µM); MIC (Staphylococcus aureus [22]): 15.6 µg/mL (≈ 75.3 µM); MIC (Staphylococcus aureus [23]): 15.6 µg/mL (≈ 75.3 µM); MIC (Staphylococcus aureus [24]): 15.6 µg/mL (≈ 75.3 µM); MIC (Enterococcus faecalis [25]): 15.6 µg/mL (≈ 75.3 µM); MIC (Staphylococcus aureus [26]): 15.6 µg/mL (≈ 75.3 µM)
CCCCCCCCCCCCn1sc2ccccc2c1=O	1 µg/mL (≈ 3.13 µM)	1 µg/mL (≈ 3.13 µM)	7.8 µg/mL (≈ 24.4 µM)	2 µg/mL (≈ 6.26 µM)	7.8 µg/mL (≈ 24.4 µM)	15.6 µg/mL (≈ 48.8 µM)	2 µg/mL (≈ 6.26 µM)	3.9 µg/mL (≈ 12.2 µM)	1 µg/mL (≈ 3.13 µM)	15.6 µg/mL (≈ 48.8 µM)	3.9 µg/mL (≈ 12.2 µM)	7.8 µg/mL (≈ 24.4 µM)	2 µg/mL (≈ 6.26 µM)	7.8 µg/mL (≈ 24.4 µM)	1 µg/mL (≈ 3.13 µM)	1 µg/mL (≈ 3.13 µM)	3.9 µg/mL (≈ 12.2 µM)	0.25 µg/mL (≈ 0.782 µM)	> 125 µg/mL	15.6 µg/mL (≈ 48.8 µM)	MIC (Staphylococcus aureus [27]): 1 µg/mL (≈ 3.13 µM); MIC (Staphylococcus aureus [28]): 0.5 µg/mL (≈ 1.56 µM); MIC (Staphylococcus aureus [29]): 1 µg/mL (≈ 3.13 µM); MIC (Staphylococcus aureus [30]): 3.9 µg/mL (≈ 12.2 µM); MIC (Staphylococcus aureus [31]): 3.9 µg/mL (≈ 12.2 µM); MIC (Staphylococcus aureus [32]): 0.25 µg/mL (≈ 0.782 µM); MIC (Staphylococcus aureus [19]): 1 µg/mL (≈ 3.13 µM); MIC (Enterococcus faecium): 3.9 µg/mL (≈ 12.2 µM); MIC (Staphylococcus aureus [20]): 3.9 µg/mL (≈ 12.2 µM); MIC (Staphylococcus aureus [21]): 3.9 µg/mL (≈ 12.2 µM); MIC (Staphylococcus aureus [22]): 2 µg/mL (≈ 6.26 µM); MIC (Staphylococcus aureus [23]): 3.9 µg/mL (≈ 12.2 µM); MIC (Staphylococcus aureus [24]): 62.5 µg/mL (≈ 196 µM); MIC (Enterococcus faecalis [25]): > 125 µg/mL; MIC (Staphylococcus aureus [26]): 1 µg/mL (≈ 3.13 µM)

Reference: ChEMBL document CHEMBL3864121, “Development of ebsulfur analogues as potent antibacterials against methicillin-resistant Staphylococcus aureus” (Bioorg Med Chem, 2016)
